# The list is not random: actives were taken first. Their share in the collection is about 2.5%.
# TCR CD3 inh – human TCR-CD3 binding inhibition. 0.37% of 360,000 active. AID 651800. inhibition, % at 9.4 µM. TAMRA-labeled TCR probe fluorescence, biochemical; in the data active means inhibition above about 19%;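 further: recombinant mutant TCR 2C K166C tagged with TAMRA read by polarization; 0% = receptor in buffer alone and 100% = receptor with positive control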
# PRMT1 FP inh – PRMT1 (human) inhibition, primary screen; 1.3% of 370,000 active; inhibition, % at 2.79 µM; recombinant PRMT1, activity-based probe fluorescence polarization; Q99873;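 active means inhibition above about 21% made by adding two undisclosed values, limit read from the data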
# mABHD4 FP – inhibits mouse alpha/beta hydrolase domain 4; Q8VD66; 0.54% of 370,000 active; purified mABHD4, FP-Rh probe fluorescence polarization; AID 720543; inhibition, % at 8.92 µM;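 active means inhibition exceeding the mean over every tested compound plus 3 SD, cut at about 30% in these data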;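 further: 0% = plate median of compound wells and 100% = S159A mutant with DMSO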
#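 system = mouse ABHD4 enzyme, wild type | medium = HEPES pH 7.0, NaCl, Pluronic buffer | also added = FP-Rh probe | incubation = Enzyme–compound pre-incubation 45 min, then probe 60 min, both 25 °C | technique = fluorescence polarization, excitation 525 nm, emission 598 nm, BODIPY TMR filters | controls = S159A mutant high control, sample median low control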
# HTRA1 inh – HTRA1 (human) protease inhibition; inhibition, % at 5.96 µM; 0.5% of 340,000 active; AID 504803; recombinant HTRA1, FP-rhodamine activity-based probe, fluorescence polarization; Q92743; in the data active means inhibition above about 36%;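 further: 0% = enzyme with DMSO and 100% = wells lacking enzyme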
# SIAE inh – blocks human sialic acid acetylesterase; Q9HAT2; SIAE FP-Rh probe binding, fluorescence polarization; inhibition, % at 9.66 µM; 0.69% of 370,000 active;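 active means inhibition above a cutoff: mean of compounds within the control limits plus 3 SD of those, cut at about 17% in these data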;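 further: 0% = plate median of compound wells and 100% = probe without SIAE protein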
# Target sequence (Q9HAT2 whole entry, looked up): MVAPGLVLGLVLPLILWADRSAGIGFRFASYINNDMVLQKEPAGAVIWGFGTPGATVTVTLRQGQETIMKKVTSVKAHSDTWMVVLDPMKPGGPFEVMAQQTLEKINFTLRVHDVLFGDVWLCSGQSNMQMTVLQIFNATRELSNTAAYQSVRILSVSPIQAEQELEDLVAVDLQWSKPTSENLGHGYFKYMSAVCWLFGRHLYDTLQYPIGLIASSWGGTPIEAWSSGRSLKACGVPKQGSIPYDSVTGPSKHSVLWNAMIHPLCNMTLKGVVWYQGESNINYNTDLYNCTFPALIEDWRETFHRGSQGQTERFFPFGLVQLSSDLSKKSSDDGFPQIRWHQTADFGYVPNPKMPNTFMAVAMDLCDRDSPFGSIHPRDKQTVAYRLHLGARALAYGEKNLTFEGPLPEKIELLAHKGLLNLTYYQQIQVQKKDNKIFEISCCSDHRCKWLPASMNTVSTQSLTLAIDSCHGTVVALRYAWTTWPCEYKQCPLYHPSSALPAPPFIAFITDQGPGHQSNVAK
# SIAE inh conf – human SIAE inhibition, confirmation; shares compounds with SIAE inh; 13% of 2,300 active; inhibition, % at 9.66 µM; SIAE FP-Rh activity-based probe, fluorescence polarization;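 active means mean inhibition of the replicates above the hit cutoff set in the primary screen, cut at about 17% in these data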;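 further: 0% = SIAE with DMSO and probe and 100% = probe without SIAE; inhibitors lower polarization as more probe stays unbound to SIAE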
# The depositor's hits bear a star; / = not tested or not shown.
SMILES,TCR CD3 inh,PRMT1 FP inh,mABHD4 FP,HTRA1 inh,SIAE inh,SIAE inh conf
Cc1ccc(NC(=S)NNS(=O)(=O)c2ccc3ccccc3c2)cc1Cl,-9,2,-5,-7,18*,4
O=C(CCC(=O)OCC(F)(F)C(F)F)Nc1ccc(Cl)cc1,3,-1,-3,2,18*,3
Cc1cccc(NC(=S)N/N=C2\CC(C)(C)Oc3ccc(O)cc32)c1,-2,1,28,7,41*,17
CC1(C(=O)NS(=O)(=O)c2cccs2)CCN1C(=O)CC1CC1 (stereo unspecified),-6,5,5,/,13,/
Cc1ccc(NC(=S)N2CCN(Cc3ccccc3)CC2)cc1,2,-2,5,0,1,/
Cc1cccc(-c2nc(Nc3ccc(N4CCOCC4)cc3)c3ccccc3n2)c1,-2,-1,9,15,30*,6
CC(=O)c1c(N2CCCC2)nc(=S)n(-c2ccccc2)c1C,3,14,8,4,-5,/
O=C1C2C3C=CC(O3)C2C(=O)N1CC(O)c1ccccc1 (stereo unspecified),6,18,9,2,11,/
COC(=O)Oc1ccc(/C=N/NC(=O)CN(c2ccccc2Br)S(C)(=O)=O)cc1OC,-1,-2,-1,8,22*,15
COc1ccc(S(=O)(=O)N2CCN(C(=O)CN3C(=O)NC(C)(c4ccc5ccccc5c4)C3=O)CC2)cc1 (stereo unspecified),2,1,3,-8,17*,1
O=C(NCc1ccccc1)C(c1c(F)cccc1Cl)N(C(=O)c1csnn1)C1CC1 (stereo unspecified),-6,1,-2,-9,-5,/
COCCN1C(=O)c2ccccc2C1c1nc2ccccc2[nH]1 (stereo unspecified),-4,3,6,/,1,/
Cc1ccc(CCNc2ccccc2C)cn1,-4,-4,3,2,-1,/
COc1cccc(NC(=S)N/N=C2\CC(C)(C)Oc3ccc(O)cc32)c1,-2,-3,9,2,36*,21*
N#CC(c1nc2ccccc2nc1N1CCOCC1)S(=O)(=O)c1ccccc1 (stereo unspecified),-10,8,-3,4,3,/
Cc1ccc(S(=O)(=O)Nc2cccc(C(=O)N3CCN(c4ccccc4O)CC3)c2)cc1F,-4,-2,4,-15,21*,-4
CC(=O)O[C@]1(C(C)=O)CC[C@H]2[C@@H]3C=C(Cl)C4=CC(=O)[C@@H]5C[C@@H]5[C@]4(C)[C@H]3CC[C@@]21C,-1,-2,-6,-4,6,/
Cc1nc2ccccc2c(=O)n1Cc1ccco1,-8,5,-6,/,-2,/
O=C(N/N=C\c1ccccn1)c1cccc(C(=O)N/N=C\c2ccccn2)n1,18,-6,-5,-2,21*,21*
CCOC(=O)c1sc(Nc2nc3ccc(OC)cc3s2)cc1C,1,-1,12,1,34*,-9
CC(=O)c1cccc(N(C(=O)c2ccco2)C(C(=O)NC2CCCCC2)c2ccc(C)o2)c1 (stereo unspecified),-2,3,-1,2,19*,-8
CCN(CC)c1ccc(/C=N/NC(=O)c2cccc(S(=O)(=O)Nc3ccccc3OC)c2)c(O)c1,15,-2,23,36*,35*,8
Cc1ccccc1-c1nn(-c2ccc(F)cc2F)cc1CNCCCN(C)C,12,-3,2,4,18*,7
CCN(CC(=O)Nc1ccc(NC(C)=O)cc1)C(=O)c1cccc2ccccc12,0,-2,2,-2,18*,5
O=C(CNc1ccc2ccccc2c1)N/N=C/c1cc2ccccc2nc1Cl,0,5,23,7,18*,-10
SMILES,TCR CD3 inh,PRMT1 FP inh,mABHD4 FP,HTRA1 inh,SIAE inh,SIAE inh conf
COC(=O)c1cc(C(C)c2ccccc2O)n2ccccc12 (stereo unspecified),/,-5,-21,/,-6,/
Cn1nccc1C(=O)Nc1ccc(S(=O)(=O)N2CCCC2)cc1,-2,-1,8,5,18*,6
CCOc1ccc(OCc2ccc(C(=O)O)o2)cc1,-3,3,4,4,39*,-1
O=C1c2ccccc2C(c2nnnn2-c2ccc3c(c2)OCCO3)N1Cc1ccc2c(c1)OCO2 (stereo unspecified),4,2,3,/,2,/
O=C(NCc1ccco1)c1cccc(Nc2nc3ccc(Br)cc3[nH]2)c1,1,-2,7,6,41*,11
COc1ccc(C2OCCNC3C2C(=O)N(Cc2ccc(OC)cc2OC)C3Cc2ccccc2)cc1 (stereo unspecified),/,5,4,/,4,/
CC1=C(C(=O)NCc2ccc3c(c2)OCO3)C2(CCC(C)CC2)OC1=O (stereo unspecified),-4,-5,4,-3,2,/
Cc1nc(S/C(=C\c2ccc(OCc3ccccc3Cl)cc2)C(=O)O)n[nH]1,3,-1,0,-3,-2,/
CCC(C)c1ccc(S(=O)(=O)N2CCN3CCCC3C2)cc1 (stereo unspecified),4,-1,-3,9,-4,/
